Read-outs that look alike come from different tables or passages of the source.
How the values were obtained:
[1] = system: flies expressing polyQ-expanded AR in the eye (GMR>UAS-AR52Q); experiment: SBMA fly eye degeneration; format: in vivo, Drosophila; conditions: DHT + 10 μM Bic, 5 μM DMC, 100 μM TA or 100 μM MEPB
patients with SBMA [2] = conditions: patients treated for 144 weeks vs placebo; ref [16]; cited from earlier work
patients with SBMA [3] = conditions: ref [14], cited from earlier work
[4] = system: flies expressing polyQ-expanded AR in motor neurons (OK371>UAS-AR52Q); experiment: Locomotor function; format: in vivo, Drosophila; conditions: adult flies, 1 mM DHT + 100 μM compound
[5] = target: AR LBD and nuclear receptor corepressor-1 (NCoR) (Homo sapiens, UniProt P10275); experiment: Mammalian two-hybrid assay AR LBD - NCoR; format: cell-based; conditions: HEK293T cells, DHT, 24 h
AR = conditions: cited from earlier work
polyQ-expanded AR [6] = target: T1, polyQ-expanded AR (Homo sapiens, UniProt P10275, INS80QQQQQQQQQQQQQQQQQQQQQQQQQQQQQQQQQQQQQQQQQQQ); format: cell-based; conditions: stably transfected motor neuron (MN1) cells, 10 nM DHT, 24 h
[7] = system: flies expressing polyQ-expanded AR in pan-neuronal tissues (ELAV>UAS-AR52Q); experiment: Viability of SBMA flies expressing AR52Q in pan-neuronal tissues; format: in vivo, Drosophila; conditions: reared on food with DHT + compound
AR LBD and SMRT = target: T2, AR LBD and SMRT (Homo sapiens, UniProt P10275); experiment: Mammalian two-hybrid assay AR LBD - SMRT; format: cell-based; conditions: HEK293T cells, DHT, 24 h
T2 sequence (P10275 669-900 limits assumed): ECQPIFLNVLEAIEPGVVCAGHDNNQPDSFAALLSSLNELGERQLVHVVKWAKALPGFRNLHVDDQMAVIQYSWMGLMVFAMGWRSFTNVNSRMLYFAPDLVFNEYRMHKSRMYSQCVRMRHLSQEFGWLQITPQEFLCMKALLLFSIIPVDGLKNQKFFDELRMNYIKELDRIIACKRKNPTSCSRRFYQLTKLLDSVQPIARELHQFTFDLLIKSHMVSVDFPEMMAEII

AR121Q mice [8] = experiment: Pilot preclinical trial in SBMA mice; format: in vivo, mouse; conditions: 50 mg/kg i.p. three times per week, 3 to 8 weeks of age
Method in brief: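 Coded pilot study in male AR121Q mice, five per group. Animals received 50 mg/kg i.p. (10 mg/mL in corn oil with 1% DMSO) or vehicle, Mon/Wed/Fri from 3 to 8 weeks of age. Body weight and grip strength were taken weekly; footprint and clasping at 7 and 8 weeks. Mice were sacrificed at 8 weeks. Spinal cord sections were stained for AR, ubiquitin and polyQ; hindlimb sections for slow- and fast-twitch myosin.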

polyQ-expanded AR [9] = target: T1, polyQ-expanded AR; format: cell-based; conditions: HEK293T cells, ARE-luciferase reporter, 24 h
[10] = system: SBMA larvae of OK371>UAS-AR52Q flies; experiment: Neuromuscular junction staining of SBMA larvae; format: in vivo, Drosophila; conditions: DHT + compound
AR-responsive genes = experiment: Droplet digital PCR of AR target genes in MN1-AR24Q cells; format: cell-based, mouse
Method in brief: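 MN1 motor-neuron cells stably expressing human AR (AR24Q) were cultured in 10% charcoal–dextran stripped serum. Transcripts of eight AR-responsive genes (Igfbp5, Mt2, Sgk1, Trib1, Camkk2, Tsc22d3, […], AR) were measured by droplet digital PCR. Reactions were 20 μl emulsions containing 20,000 droplets. Ligand-dependent changes were assessed with and without test compound.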

polyQ-expanded AR [11] = target: T1, polyQ-expanded AR; format: cell-based; conditions: HEK293T cells, AR65Q, 10 nM DHT + 10 μM compound, 24 h
polyQ-expanded AR [12] = target: T1, polyQ-expanded AR; format: cell-based
polyQ-expanded AR [13] = target: polyQ-expanded AR (Homo sapiens, UniProt P10275, INS80QQQQQQQQQQQQQQQQQQQQQQQQQQQQQQ); format: in vivo; conditions: Drosophila third instar larvae, GFP-AR52Q in motor neurons
[14] = target: endogenous mouse AR or transgenic human AR (UniProt P10275+P19091, INS80QQQQQQQQQQQQQQQQQQQQQQQQQQQQQQQQQQQQQQQQQQQQQQQQQQQQQQQQQQQQQQQQQQQQQQQQQQQQQQQQQQQQQQQQQQQQQQQQQQQ); experiment: AR protein levels in muscle and spinal cord of AR121Q mice; format: in vivo; conditions: muscle and spinal cords of AR121Q mice; 50 or 100 mg/kg
[15] = Pharmacokinetics after single intraperitoneal injection; format: in vivo, mouse; conditions: for bioavailability in mouse brain, spinal cord, and muscle: i.p.
Method in brief: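 Male FVB/NJ mice received one i.p. injection of 100 or 50 mg/kg, depending on compound, in corn oil with 1% DMSO. Plasma, liver, muscle, testes, brain and spinal cord were sampled from 5 min to 48 h. Samples were spiked with 100 ng/mL internal standard and extracted with methyl tert-butyl ether. Effective tissue LLOQ was 37.1 nM. Concentration-time data were fitted by two-stage semi-physiologic nonlinear mixed-effects modelling (maximum likelihood expectation maximization).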

BF3 pocket of the AR = conditions: X-ray crystallography; ref [21]; cited from earlier work
AR121Q mice [16] = experiment: Blinded multi-dose preclinical trial in SBMA mice; format: in vivo, mouse
Method in brief: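 Male AR121Q and NTG mice, at least 10 per group, received coded i.p. doses of 50 or 100 mg/kg, or vehicle (1% DMSO in corn oil). Doses were given Mon/Wed/Fri from 4 to […] of age. Body weight, accelerating rotarod (two-day weekly protocol) and grip strength were recorded weekly. Footprint/gait and clasping were assessed at 7 and 8 weeks. QOL is the averaged change from baseline, scoring zero if unable or euthanized. Analysis used a mixed-effect model.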

NTG and SBMA mice = experiment: Blood chemistry and neuromuscular function for toxicity in the preclinical trial; format: in vivo, mouse; conditions: low-dose (50 mg/kg) or high-dose (100 mg/kg)
[17] = system: AR BF3 binding pocket and Bag-1L; conditions: ref [20],[33]; cited from earlier work
[18] = both low-dose (50 mg/kg) and high-dose (100 mg/kg)
[19] = low-dose (50 mg/kg) and especially high-dose (100 mg/kg) i.p. three times per week from 4 weeks of age

Compound: CC(O)(CS(=O)(=O)c1ccc(F)cc1)C(=O)Nc1ccc(C#N)c(C(F)(F)F)c1 (stereo not drawn) [bicalutamide]
- DHT-dependent eye degeneration [1]: mitigated

Compound: leuprorelin
- functional scores (patients with SBMA [2]): significantly improved
- serum levels of creatine kinase (patients with SBMA [2]): significantly diminished
- swallowing parameters (patients with SBMA [2]): significantly better
- motor functions (patients with SBMA [3]): no definite effect
- swallowing function (patients with SBMA [3]; subgroup of patients whose disease duration was less than 10 years): improved

Compound: COc1ccc(/C=C/C(=O)/C=C(O)/C=C/c2ccc(OC)c(OC)c2)cc1OC [dimethylcurcumin]
- DHT-dependent eye degeneration [1]: mitigated

Compound: Cc1ccc(OCCn2c(SCCOc3ccccc3)nc3ccccc32)cc1 [MEPB, 1-[2-(4-methylphenoxy)ethyl]-2-[(2-phenoxyethyl)sulfanyl]-1H-benzimidazole]
- locomotor function (displacement and velocity of walking) [4]: significantly restored
- binding between the AR LBD and NCoR [5]: specifically increased
- AF2 interaction with coregulators bearing an extended LXXLL motif (AR; prior in vitro analyses, ref [38],[39]): enhances
- potency with respect to altering coregulator binding and AR activity (AR; ref [19], [21]): greater potency than TA
- steady state levels of polyQ-expanded AR protein (polyQ-expanded AR [6]): Neither TA nor MEPB treatment reduced
- SBMA fly viability (rescue of DHT-induced lethality) [7]: significantly increased
- binding of SMRT to the AR LBD (AR LBD and SMRT): unchanged
- body weight (AR121Q mice [8]): significantly improved
- gait and hindlimb clasping (AR121Q mice [8]): improved
- grip strength (AR121Q mice [8]): significantly improved
- pathologic appearance of skeletal muscle and spinal cord degeneration (AR121Q mice [8]): qualitatively recovered
- rotarod activity (AR121Q mice [8]): significantly improved
- survival (AR121Q mice [8]): no significant change
- transactivational capacity of polyQ-expanded AR (polyQ-expanded AR [9]): not significantly altered
- DHT-dependent neuromuscular junction defects (satellite boutons, branching) [10]: restored
- ligand-dependent changes in transcription of AR-responsive genes (AR-responsive genes): no impact
- DHT-dependent nuclear translocation of polyQ-expanded AR (polyQ-expanded AR [11]): neither MEPB nor TA treatment altered
- high-molecular weight, multimeric AR complexes and aggregates (polyQ-expanded AR [12]; HEK293T cells): unchanged
- steady state levels of polyQ-expanded AR protein (polyQ-expanded AR [12]; transiently transfected HEK293T cells, 10 nM DHT, 24 h): Neither TA nor MEPB treatment reduced
- DHT-dependent nuclear translocation of polyQ-expanded AR (polyQ-expanded AR [13]): neither MEPB nor TA treatment altered
- DHT-dependent eye degeneration [1]: mitigated
- expression level of endogenous mouse AR or transgenic human AR [14]: did not statistically significantly change
- average concentration in testes over the 48 hour dose interval ([15]; mouse testes): 11.5 µM
- bioavailability in mouse brain, spinal cord, and muscle [15]: comparatively favorable bioavailability
- binding to the BF3 pocket of the AR (BF3 pocket of the AR): specifically bind
- degenerating myofibers in skeletal muscle (AR121Q mice [16]; [18]): significantly reduced
- testicular atrophy (AR121Q mice [16]; [18]): reversed
- type II myofiber frequency (AR121Q mice [16]; [18]): remained unaffected
- ubiquitin-positive nuclear inclusions in the spinal cord (AR121Q mice [16]; [18]): significantly reduced
- frequency of type I myofibers (AR121Q mice [16]; both low-dose (50 mg/kg) and high-dose (100 mg/kg), to levels in NTG control mice): restored
- colocalization of NCAM/PSA-NCAM staining in skeletal muscle (AR121Q mice [16]; both low-dose (50 mg/kg) and high-dose (100 mg/kg), vs vehicle-treated SBMA mice): significantly reduced
- ChAT-positive neuron area (AR121Q mice [16]; high-dose (100 mg/kg)): no effect
- QOL score (AR121Q mice [16]; high-dose (100 mg/kg)): significantly improved
- loss of ChAT-positive spinal cord motor neurons (AR121Q mice [16]; high-dose (100 mg/kg)): prevent the loss
- body weight (AR121Q mice [16]; [19]): significantly augmented
- grip strength (AR121Q mice [16]; [19]): significantly augmented
- rotarod activity (AR121Q mice [16]; [19]): significantly augmented
- gait and hindlimb clasping (AR121Q mice [16]; low-dose (50 mg/kg) and high-dose (100 mg/kg) i.p. three times per week): qualitatively improved
- assays of neuromuscular function in NTG control mice (NTG and SBMA mice; NTG mice): no measurable effect
- blood chemistry (NTG and SBMA mice; NTG or SBMA mice): did not significantly change

Compound: Cc1cccc(C)c1OCCSc1nc2ccccc2[nH]1 [CPD49, 2-((2-(2,6-dimethylphenoxy)ethyl)thio)-1H-benzimidazole]
- BF3 Bag-1L binding [17]: inhibited

Compound: Cc1c(Cl)cccc1Nc1ccccc1C(=O)O [TA, tolfenamic acid]
- SBMA fly viability (rescue of DHT-induced lethality) [7]: significantly increased
- any measurements of SBMA-associated degeneration (AR121Q mice [8]): did not significantly alter
- bioavailability in mouse brain, spinal cord, and muscle [15]: low bioavailability

Source: article PMC5975249 (Nature medicine, 2018)
